# Reference: ChEMBL document CHEMBL1938380, “Indole RSK inhibitors. Part 1: discovery and initial SAR” (Bioorg Med Chem Lett, 2012)
# Legend:
# [1] = molecular target: T1, Ribosomal protein S6 kinase alpha-3 (Homo sapiens, UniProt P51812); test: Inhibition of RSK2-mediated CREB phosphorylation in HeLa cells expressing luciferase reporter gene; type: cell-based
# [2] = molecular target: T1, Ribosomal protein S6 kinase alpha-3; test: Inhibition of RSK2 phosphorylation by luminescence assay
# Method in brief: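 Soluble RSK2 enzyme; its phosphorylation activity was read out in a luminescent kinase assay format adapted from a published method.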
# T1 sequence (P51812 whole entry): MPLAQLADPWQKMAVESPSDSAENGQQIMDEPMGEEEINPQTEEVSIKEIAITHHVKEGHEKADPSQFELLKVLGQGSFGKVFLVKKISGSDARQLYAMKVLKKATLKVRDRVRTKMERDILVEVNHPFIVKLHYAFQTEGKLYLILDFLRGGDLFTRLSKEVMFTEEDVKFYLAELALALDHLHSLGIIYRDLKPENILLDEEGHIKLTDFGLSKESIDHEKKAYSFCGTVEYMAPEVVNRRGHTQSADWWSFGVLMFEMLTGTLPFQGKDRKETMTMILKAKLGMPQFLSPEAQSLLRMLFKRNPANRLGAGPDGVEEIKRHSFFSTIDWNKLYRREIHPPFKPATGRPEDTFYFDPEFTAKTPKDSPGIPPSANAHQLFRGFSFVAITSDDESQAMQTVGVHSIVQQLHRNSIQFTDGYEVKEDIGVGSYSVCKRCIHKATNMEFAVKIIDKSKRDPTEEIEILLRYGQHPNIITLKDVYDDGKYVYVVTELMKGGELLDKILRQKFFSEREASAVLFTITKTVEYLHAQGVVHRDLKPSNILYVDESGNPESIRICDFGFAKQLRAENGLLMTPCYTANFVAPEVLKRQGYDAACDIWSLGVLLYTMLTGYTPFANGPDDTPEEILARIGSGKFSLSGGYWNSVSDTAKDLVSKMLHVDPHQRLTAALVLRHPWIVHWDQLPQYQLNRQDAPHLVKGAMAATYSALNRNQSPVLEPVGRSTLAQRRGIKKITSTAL
SMILES,IC50 [1] [nM],IC50 [2] [nM]
CC1CCNC(=O)c2cc3ccc(C(=O)Nc4cccnc4)cc3n21 (centres undefined),890,
CC1CCn2c(cc3ccc(C(=O)Nc4cccnc4)cc32)C(=O)N1 (centres undefined),,2500
CC1CNC(=O)c2cc3ccc(C(=O)Nc4cccnc4)cc3n21 (centres undefined),1630,170
CC1(C)CNC(=O)c2cc3ccc(C(=O)Nc4cccnc4)cc3n21,1550,210
NCC1Cn2c(cc3ccc(C(=O)Nc4cccnc4)cc32)C(=O)N1 (centres undefined),,970
O=C(NC1CCCCC1)c1ccc2cc3n(c2c1)CCCNC3=O,,> 10000
O=C(Nc1ccc(Cl)cc1)c1ccc2cc3n(c2c1)CCCNC3=O,,180
NC(=O)c1ccccc1NC(=O)c1ccc2cc3n(c2c1)CCCNC3=O,560,
O=C(Nc1ccncc1)c1ccc2cc3n(c2c1)CCCNC3=O,620,34
O=C(Nc1ccccn1)c1ccc2cc3n(c2c1)CCCNC3=O,2630,
O=C(NCc1cccnc1)c1ccc2cc3n(c2c1)CCCNC3=O,> 10000,> 10000
O=C(Nc1cn[nH]c1)c1ccc2cc3n(c2c1)CCCNC3=O,> 10000,
O=C(Nc1cnc2ccccc2c1)c1ccc2cc3n(c2c1)CCCNC3=O,340,
O=C(Nc1cccnc1)c1ccc2cc3n(c2c1)CCCNC3=O,1940,240
O=C(Nc1cccnc1)c1ccc2cc3n(c2c1)CCNC3=O,> 10000,730
C[C@@H]1CNC(=O)c2cc3ccc(C(=O)Nc4cccnc4)cc3n2[C@@H]1C (relative stereo),,240

# Further lines, results first:
IC50 [1] [nM],IC50 [2] [nM],SMILES
,410,O=C(Nc1cccnc1)c1ccc2cc3n(c2c1)CC1(CC1)CNC3=O
,> 10000,O=C(Nc1cccnc1)c1ccc2cc3n(c2c1)CC1(CCOCC1)CNC3=O
,9100,NC(=O)c1ccc2cc3n(c2c1)CCCNC3=O
1930,,O=C(Nc1ccccc1)c1ccc2cc3n(c2c1)CCCNC3=O
,> 10000,O=C(Nc1ncccn1)c1ccc2cc3n(c2c1)CCCNC3=O
290,,O=C(Nc1ncc[nH]1)c1ccc2cc3n(c2c1)CCCNC3=O
,> 1000,Cn1nccc1NC(=O)c1ccc2cc3n(c2c1)CCCNC3=O
840,,CC(C)n1ncc2cc(NC(=O)c3ccc4cc5n(c4c3)CCCNC5=O)cnc21
1130,68,O=C(Nc1ccc2ccccc2n1)c1ccc2cc3n(c2c1)CCCNC3=O
,> 10000,O=C(Nc1nc2ccccc2s1)c1ccc2cc3n(c2c1)CCCNC3=O
> 10000,,O=C(Nc1nc2ccccc2o1)c1ccc2cc3n(c2c1)CCCNC3=O
> 10000,4,O=C(Nc1nc2ccccc2[nH]1)c1ccc2cc3n(c2c1)CCCNC3=O
,350,CC1Cn2c(cc3ccc(C(=O)Nc4cccnc4)cc32)C(=O)N1 (centres undefined)
4890,1200,CC1CNC(=O)c2cc3ccc(C(=O)Nc4cccnc4)cc3n2C1 (centres undefined)
,1800,NCC1CNC(=O)c2cc3ccc(C(=O)Nc4cccnc4)cc3n2C1 (centres undefined)
,2200,O=C(Nc1nccs1)c1ccc2cc3n(c2c1)CCCNC3=O
840,45,C[C@@H]1NC(=O)c2cc3ccc(C(=O)Nc4cccnc4)cc3n2[C@@H]1C (relative stereo)
,871,C[C@@H]1[C@@H](C)NC(=O)c2cc3ccc(C(=O)Nc4cccnc4)cc3n21 (relative stereo)
